This passage reports SUV results from ChEMBL document CHEMBL1154674, “Synthesis and evaluation of three 18F-labeled aminophenylbenzothiazoles as amyloid imaging agents” (J Med Chem, 2009).

Holding throughout (assay type): ADME, organism-based, Macaca mulatta
Data set [1] can be described thus: Drug level in normal rhesus monkey pons assessed as standard uptake value at 81.2 MBq, iv after 32.5 mins by microPET. To be noted: in vivo.
A short description of data set [2]: Drug level in normal rhesus monkey frontal cortex assessed as standard uptake value at 81.2 MBq, iv after 6 mins by microPET. Particulars: in vivo, 0.1 h.
The nature of data set [3]: Drug level in normal rhesus monkey thalamus assessed as standard uptake value at 81.2 MBq, iv after 115 mins by microPET. To be noted: in vivo.
Data set [4] in a line: Drug level in normal rhesus monkey cerebellum assessed as standard uptake value at 81.2 MBq, iv after 145 mins by microPET. To be noted: in vivo. The method in brief:
(§1)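 One normal rhesus monkey, each tracer given iv via the vena saphena (81.2, 96.3 or 109.4 MBq), with 1 day between tracer injections. Dynamic brain μPET over 180 min used frames of 5 × 60 s, 5 × 120 s, 9 × 300 s and 12 × 600 s. Images were reconstructed by filtered back projection with a RAMP filter. Regional time-activity curves were expressed as SUV.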

The nature of data set [5]: Drug level in normal rhesus monkey parietal cortex assessed as standard uptake value at 81.2 MBq, iv after 155 mins by microPET. Particulars: in vivo.
Data set [6] can be described thus: Drug level in normal rhesus monkey white matter assessed as standard uptake value at 81.2 MBq, iv after 17.5 mins by microPET. Particulars: in vivo.
Data set [7] is described as follows: Drug level in normal rhesus monkey cerebellum assessed as standard uptake value at 81.2 MBq, iv after 115 mins by microPET. Particulars: in vivo. The method in brief:
as §1

Data set [8] can be described thus: Drug level in normal rhesus monkey parietal cortex assessed as standard uptake value at 81.2 MBq, iv after 57.5 mins by microPET. Particulars: in vivo.
Data set [9] can be described thus: Drug level in normal rhesus monkey pons assessed as standard uptake value at 81.2 MBq, iv after 155 mins by microPET. Particulars: in vivo.
A short description of data set [10]: Drug level in normal rhesus monkey frontal cortex assessed as standard uptake value at 81.2 MBq, iv after 65 mins by microPET. To be noted: in vivo.
Data set [11] can be described thus: Drug level in normal rhesus monkey parietal cortex assessed as standard uptake value at 81.2 MBq, iv after 105 mins by microPET. Particulars: in vivo, 1.75 h.
Data set [12] is described as follows: Drug level in normal rhesus monkey white matter assessed as standard uptake value at 96.3 MBq, iv after 37.5 mins by microPET. To be noted: in vivo, 0.625 h.
A short description of data set [13]: Drug level in normal rhesus monkey frontal cortex assessed as standard uptake value at 96.3 MBq, iv after 4.5 mins by microPET. To be noted: in vivo, 0.075 h.
Data set [14] in a line: Drug level in normal rhesus monkey cerebellum assessed as standard uptake value at 96.3 MBq, iv after 85 mins by microPET. Particulars: in vivo. In a few lines: as §1
A short description of data set [15]: Drug level in normal rhesus monkey frontal cortex assessed as standard uptake value at 96.3 MBq, iv after 17.5 mins by microPET. To be noted: in vivo.
Data set [16] is described as follows: Drug level in normal rhesus monkey white matter assessed as standard uptake value at 96.3 MBq, iv after 27.5 mins by microPET. Particulars: in vivo.
Data set [17] is described as follows: Drug level in normal rhesus monkey white matter assessed as standard uptake value at 96.3 MBq, iv after 12 mins by microPET. Particulars: in vivo, 0.2 h.
Data set [18] in a line: Drug level in normal rhesus monkey parietal cortex assessed as standard uptake value at 96.3 MBq, iv after 22.5 mins by microPET. Particulars: in vivo, 0.375 h.
Data set [19] can be described thus: Drug level in normal rhesus monkey pons assessed as standard uptake value at 109.4 MBq, iv after 32.5 mins by microPET. Particulars: in vivo.
A short description of data set [20]: Drug level in normal rhesus monkey parietal cortex assessed as standard uptake value at 109.4 MBq, iv after 52.5 mins by microPET. Particulars: in vivo, 0.875 h.
Data set [21] can be described thus: Drug level in normal rhesus monkey thalamus assessed as standard uptake value at 109.4 MBq, iv after 87 mins by microPET. Particulars: in vivo, 1.45 h.
Data set [22] is described as follows: Drug level in normal rhesus monkey thalamus assessed as standard uptake value at 109.4 MBq, iv after 117 mins by microPET. Particulars: in vivo, 1.95 h.
Data set [23] can be described thus: Drug level in normal rhesus monkey frontal cortex assessed as standard uptake value at 109.4 MBq, iv after 123 mins by microPET. To be noted: in vivo, 2.05 h.
Data set [24] in a line: Drug level in normal rhesus monkey white matter assessed as standard uptake value at 109.4 MBq, iv after 0.375 mins by microPET. To be noted: in vivo, 22 s.
Data set [25] in a line: Drug level in normal rhesus monkey pons assessed as standard uptake value at 109.4 MBq, iv after 63 mins by microPET. Particulars: in vivo, 1.05 h.
A short description of data set [26]: Drug level in normal rhesus monkey frontal cortex assessed as standard uptake value at 109.4 MBq, iv after 4.5 mins by microPET. Particulars: in vivo, 0.075 h. The method in brief: as §1
Data set [27] can be described thus: Drug level in normal rhesus monkey cerebellum assessed as standard uptake value at 109.4 MBq, iv after 22.5 mins by microPET. Particulars: in vivo, 0.375 h. In a few lines: (§2)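 One normal rhesus monkey received each tracer via the vena saphena, with 1 day between injections. Dynamic μPET ran 180 min for 18F tracers (5×60 s, 5×120 s, 9×300 s, 12×600 s) and 90 min for the 11C tracer (5×60 s, 5×120 s, 9×300 s, 3×600 s). Filtered back-projection reconstruction (RAMP filter) was used. Time-activity curves were drawn to give regional SUV.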

A short description of data set [28]: Drug level in normal rhesus monkey cerebellum assessed as standard uptake value at 109.4 MBq, iv after 105 mins by microPET. Particulars: in vivo, 1.75 h.
Data set [29] can be described thus: Drug level in normal rhesus monkey cerebellum assessed as standard uptake value at 152.9 MBq, iv after 57.5 mins by microPET. Particulars: in vivo. In a few lines:
as §2

A short description of data set [30]: Drug level in normal rhesus monkey pons assessed as standard uptake value at 152.9 MBq, iv after 3.5 mins by microPET. Particulars: in vivo.
Data set [31] is described as follows: Drug level in normal rhesus monkey cerebellum assessed as standard uptake value at 152.9 MBq, iv after 85 mins by microPET. Particulars: in vivo. In a few lines: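 One normal rhesus monkey, tracer given iv via the vena saphena (152.9 MBq), with at least 1 day between tracer injections. Dynamic brain μPET over 90 min used frames of 5 × 60 s, 5 × 120 s, 9 × 300 s and 3 × 600 s. Images were reconstructed by filtered back projection with a RAMP filter. Regional time-activity curves were expressed as SUV.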

Data set [32] can be described thus: Drug level in normal rhesus monkey cerebellum assessed as standard uptake value at 152.9 MBq, iv after 22.5 mins by microPET. Particulars: in vivo, 0.375 h. In a few lines: as §2
A short description of data set [33]: Drug level in normal rhesus monkey thalamus assessed as standard uptake value at 152.9 MBq, iv after 4.5 mins by microPET. Particulars: in vivo, 0.075 h.
A short description of data set [34]: Drug level in normal rhesus monkey white matter assessed as standard uptake value at 152.9 MBq, iv after 37.5 mins by microPET. Particulars: in vivo, 0.625 h.
Data set [35] is described as follows: Drug level in normal rhesus monkey pons assessed as standard uptake value at 152.9 MBq, iv after 1.5 mins by microPET. Particulars: in vivo, 0.025 h.
Data set [36] can be described thus: Drug level in normal rhesus monkey thalamus assessed as standard uptake value at 152.9 MBq, iv after 47.5 mins by microPET. Particulars: in vivo.
The nature of data set [37]: Drug level in normal rhesus monkey white matter assessed as standard uptake value at 152.9 MBq, iv after 0.5 mins by microPET. To be noted: in vivo.

Take `CNc1ccc2nc(-c3ccc([18F])cc3)sc2c1`: the SUV in [1] amounted to 5.714; in data set [2], 5.127; in [3], 5.209; in [4], 1.602; in data set [5], 2.662; in data set [6], 3.647. The SUV in data set [7] was found to be 1.715; in [8] it was 3.575; in data set [9], 5.431; in data set [10], 5.125; in data set [11], 2.784.

In the case of `CN(C)c1ccc2nc(-c3ccc([18F])cc3)sc2c1`, the SUV worked out at 1.46 in data set [12]; 1.64 in [13]; 1.03 in data set [14]; 2.22 in data set [15]; 1.39 in data set [16]; 1.31 in data set [17]. Also, the SUV in data set [18] was found to be 2.09.

Take `Nc1ccc2nc(-c3ccc([18F])cc3)sc2c1`: the SUV in [19] is recorded as 4.74; in [20], 4.38; in data set [21], 4.98; in data set [22] it was 4.66; in [23], 4.13; in [24], -0.01. Moreover, the SUV in [25] is 4.75; in data set [26], 5.43; in data set [27], 4.4; in data set [28] it was 2.5.

On to `[11CH3]Nc1ccc(-c2nc3ccc(O)cc3s2)cc1` [PITTSBURGH COMPOUND B], for which the SUV amounted to 0.764 in data set [29]; 1.502 in [30]; 0.685 in [31]; 1.502 in [32]; 2.075 in data set [33]; 1.095 in data set [34]. Also, the SUV was found to be 0.447 in data set [35], 1.161 in data set [36] and 0.038 in data set [37].
